Measurements reported in ChEMBL document CHEMBL1152911, “Synthesis and biological activities of a pH-dependently activated water-soluble prodrug of a novel hexacyclic camptothecin analog” (Bioorg Med Chem Lett, 2009).
The source made the active and inactive calls. The calls are words filed in the database; no cut-off is given here.

How the values were obtained:
[1] = Stability of compound in pH 7.4 phosphate buffer at room temperature assessed as prodrug remaining after conversion into active drug CH0793076 after 3 hrs; format: physicochemical; conditions: pH 7.4, 3 h
[2] = Stability of compound in pH 5 phosphate buffer at room temperature assessed as prodrug remaining after conversion into active drug CH0793076 after 3 hrs; format: physicochemical; conditions: pH 5, 3 h
[3] = Solubility in water; format: physicochemical
NCI-H460 [4] = experiment: Antitumor activity against human BCRP-positive NCI-H460 cells xenografted in mouse at MTD of 47 mg/kg, iv administered as bolus once per week for 3 weeks; format: functional, organism-based; set-up: dose 47 mg/kg
Plasma [5] = experiment: Stability in monkey plasma assessed as time required for conversion into active drug CH0793076; format: ADME, cell-free, Macaca mulatta; conditions: rhesus monkey
HCT-116 [6] = experiment: Antitumor activity against human BCRP-negative HCT116 cells xenografted in mouse at MTD of 47 mg/kg, iv administered as bolus once per week for 3 weeks; format: functional, organism-based; set-up: dose 47 mg/kg
[7] = Stability of compound in pH 2 phosphate buffer at room temperature assessed as prodrug remaining after conversion into active drug CH0793076 after 3 hrs; format: physicochemical; conditions: pH 2, 3 h
Plasma [8] = experiment: Stability in mouse plasma assessed as time required for conversion into active drug CH0793076; format: ADME, cell-free
HCT-116 [9] = experiment: Antitumor activity against human BCRP-negative HCT116 cells xenografted in mouse at MTD of 100 mg/kg, iv administered as bolus once per week for 3 weeks; format: functional, organism-based; set-up: dose 100 mg/kg
Plasma [10] = experiment: Stability in dog plasma assessed as time required for conversion into active drug CH0793076; format: ADME, cell-free, Canis lupus familiaris
Procedure, shortened: (§1)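 ¹⁴C-labelled prodrug was incubated in plasma of the stated species. Formation of ¹⁴C-labelled active drug was followed over an incubation time course of 0–3 min.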

[11] = Toxicity in mouse administered as bolus iv injection once per week for 3 weeks; format: organism-based; conditions: in vivo
NCI-H460 [12] = experiment: Antitumor activity against human BCRP-positive NCI-H460 cells xenografted in mouse at MTD of 100 mg/kg, iv administered as bolus once per week for 3 weeks; format: functional, organism-based; set-up: dose 100 mg/kg
Plasma [13] = experiment: Stability in rat plasma assessed as time required for conversion into active drug CH0793076; format: ADME, cell-free; procedure, shortened: as §1

Structure (SMILES) | Stability [1] [%] | Stability [2] [%] | Stability [7] [%] | other results
CCCCCN1C=Nc2cccc3nc4c(c1c23)Cn1c-4cc2c(c1=O)COC(=O)[C@@]2(CC)OC(=O)CNC(=O)CN.Cl | 47 | 100 | – | –
CCCCCN1C=Nc2cccc3nc4c(c1c23)Cn1c-4cc2c(c1=O)COC(=O)[C@@]2(CC)OC(=O)CN(C)C(=O)CN.Cl | 0 | 83 | 100 | solubility [3]: > 10 mg/mL; Activity (NCI-H460 [4]): Active; Stability (Plasma [5]): < 1 min; Activity (HCT-116 [6]): Active; Stability (Plasma [8]): < 1 min; Activity (HCT-116 [9]): Active; Stability (Plasma [10]): < 1 min; MTD at 504 h [11]: 47 mg/kg; Activity (NCI-H460 [12]): Active; Stability (Plasma [13]): < 1 min
CCCCCN1C=Nc2cccc3nc4c(c1c23)Cn1c-4cc2c(c1=O)COC(=O)[C@@]2(CC)OC(=O)OCCS(=O)(=O)CCN.Cl | 4 | 96 | 100 | –
CCCCCN1C=Nc2cccc3nc4c(c1c23)Cn1c-4cc2c(c1=O)COC(=O)[C@@]2(CC)OC(=O)CN(C)C(=O)C(C)(C)N.Cl | 0 | 0 | 78 | –
CCCCCN1C=Nc2cccc3nc4c(c1c23)Cn1c-4cc2c(c1=O)COC(=O)[C@@]2(CC)OC(=O)CNC(=O)CNC.Cl | 73 | 100 | 100 | –
CCCCCN1C=Nc2cccc3nc4c(c1c23)Cn1c-4cc2c(c1=O)COC(=O)[C@@]2(CC)OC(=O)CN(C)C(=O)CNC.Cl | 0 | 83 | 95 | –
CCCCCN1C=Nc2cccc3nc4c(c1c23)Cn1c-4cc2c(c1=O)COC(=O)[C@@]2(CC)OC(=O)OCCS(=O)(=O)C[C@H](N)C(=O)OCC.Cl | 43 | 68 | 100 | –
CCCCCN1C=Nc2cccc3nc4c(c1c23)Cn1c-4cc2c(c1=O)COC(=O)[C@@]2(CC)OC(=O)[C@H](C)N(C)C(=O)CN.Cl | 0 | 47 | 99 | –
